Read-outs that look alike come from different tables or passages of the source.
What was measured:
[1] = Cytotoxicity assay on WI38 cells; format: cell-based, human; settings: human, WI38 cells (human embryonic lung fibroblasts)
How it was run: (§1)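 WI38 cells harvested at log phase and seeded at 10 000/well in DMEM or MEM with 10% FBS and 1% penicillin-streptomycin. After 12 h adherence at 37 °C, 5% CO2, 2-fold dilutions (final 50 to 1.57 μM) were added in triplicate for 2 days. MTT read-out: 4 h, DMSO solubilisation, 490 nm. CC50 is the mean of two independent experiments. SI = CC50/IC50 for each Pf strain.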

[2] = system: human embryonic lung fibroblast WI38; assay: Cytotoxicity assay on WI38 cells; format: cell-based; settings: for SI CC50/IC50 (Pf3D7): CC50 WI38 / IC50 Pf3D7; for SI CC50/IC50 (PfDd2): CC50 WI38 / IC50 PfDd2
How it was run: as §1

[3] = system: adult S. japonicum; assay: In vitro assay for drug effect on adult S. japonicum; format: cell-based, Schistosoma japonicum; settings: 72 h
How it was run: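 Adult worms taken from infected mice 34–38 days post-infection, perfused with ice-cold heparinised HBSS, rinsed three times. Kept in RPMI 1640 with 10% calf serum, penicillin, streptomycin and amphotericin B. Four worm pairs per well, 2 h preincubation at 37 °C, 5% CO2, then compound at final 10 or 5 μg/mL; DMSO control. Scored at 24, 48, 72 h; death = no sucker/body movement for 2 min.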

[4] = system: β-hematin formation; assay: Inhibition assay of β-hematin formation; format: biochemical; settings: for β-Hematin % Inhibition: at a concentration of 100 μM; for IC50: read-out: β-Hematin IC50
How it was run: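 NP-40 detergent-mediated β-hematin assay. Compound in DMSO plus NP-40 and water. Hematin was dissolved in DMSO (25 mM stock) and suspended in acetate buffer (pH 4.8; final 0.5 M). Incubated 4 h at 37 °C. Controls: DMSO (negative), chloroquine and amodiaquine (100 μM final). Pyridine-ferrichrome read-out: 5% v/v final pyridine, HEPES pH 7.4, extra acetone, 405 nm. % inhibition at 100 μM; IC50 from concentration series; triplicate, repeated twice.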

[5] = system: juvenile S. japonicum (schistosomula); assay: In vitro assay for drug effect on juvenile S. japonicum; format: cell-based, Schistosoma japonicum; settings: 10 μg/mL
How it was run: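 Cercariae mechanically transformed to schistosomula and kept in RPMI 1640 with 5% FBS, 100 IU/mL penicillin and 100 μg/mL streptomycin at 37 °C, 5% CO2. 50 schistosomula/well exposed to compound at final 10 μg/mL for 72 h, in duplicate, with DMSO negative control. Activity, survival time, mortality and morphology scored microscopically at 12, 24, 48 and 72 h.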

[6] = system: PfDd2 (chloroquine-resistant) strain; assay: In vitro P. falciparum whole cell assay; format: cell-based; settings: Plasmodium falciparum, 72 h, read-out: PfDd2 IC50
How it was run: (§2)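 Parasites synchronised to 95% ring stage with 5% sorbitol. Stocks: chloroquine in water, test compounds and dihydroartemisinin in DMSO, diluted in incomplete 1640 medium. Ring-stage cultures (1% parasitaemia, 2% haematocrit) exposed to serial dilutions for 72 h at 37 °C. Growth read by SYBR Green I fluorescence. IC50 from a sigmoidal growth fit.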

[7] = system: Pf3D7 (chloroquine-sensitive) strain; assay: In vitro P. falciparum whole cell assay; format: cell-based; settings: Plasmodium falciparum, 72 h, read-out: Pf3D7 IC50
How it was run: as §2

| SMILES | CC50 at 2 days [1] | SI CC50/IC50 (Pf3D7) [2] | SI CC50/IC50 (PfDd2) [2] | Adult S. japonicum worm-killing ([3]; 5 μg/mL) | Adult S. japonicum worm-killing ([3]; 10 μg/mL) | β-Hematin % Inhibition [4] | IC50 [4] | Juvenile S. japonicum worm-killing [5] | IC50 [6] | IC50 [7] | IC50 ([4]; listed as chloroquine) |
| --- | --- | --- | --- | --- | --- | --- | --- | --- | --- | --- | --- |
| CCCCNC[C@@H](O)Cn1c2ccc(Cl)cc2c2cc(Cl)ccc21 [(R)-7, (R)-1-(butylamino)-3-(3,6-dichloro-9H-carbazol-9-yl)propan-2-ol] | 7690 nM | 22 | 45 | + | + | 75.13% | 119000 ± 7140 nM | + | 172 ± 32 nM | 344 ± 54 nM | – |
| CCCCNC[C@H](O)Cn1c2ccc(Cl)cc2c2cc(Cl)ccc21 [(S)-7, (S)-1-(butylamino)-3-(3,6-dichloro-9H-carbazol-9-yl)propan-2-ol] | 9340 nM | 24 | 83 | + | + | 80.09% | 106000 ± 8420 nM | + | 112 ± 30 nM | 378 ± 91 nM | – |
| CCN(CC)Cc1cc(Nc2ccnc3cc(Cl)ccc23)ccc1O [Amodiaquine, reference compound] | – | – | – | – | – | 100% | 15900 ± 1290 nM | – | – | – | – |
| CCN(CC)CCCC(C)Nc1ccnc2cc(Cl)ccc12 (stereo not drawn) [Chloroquine, reference compound] | – | – | – | – | – | 97.8% | 61000 ± 5550 nM | – | 231 ± 24 nM | 15 ± 8 nM | 61000 nM |
| OC(CN1CCCC1)Cn1c2ccc(Cl)cc2c2cc(Cl)ccc21 (stereo not drawn) [Compound 3, 1-(3,6-Dichloro-9H-carbazol-9-yl)-3-(pyrrolidin-1-yl)propan-2-ol] | – | – | – | – | + | 10.76% | – | – | – | 2670 ± 870 nM | – |
| OC(CN1CCCCC1)Cn1c2ccc(Cl)cc2c2cc(Cl)ccc21 (stereo not drawn) [Compound 4, 1-(3,6-Dichloro-9H-carbazol-9-yl)-3-(piperidin-1-yl)propan-2-ol] | – | – | – | – | + | – | – | – | – | – | – |
| OC(CN1CCOCC1)Cn1c2ccc(Cl)cc2c2cc(Cl)ccc21 (stereo not drawn) [Compound 5, 1-(3,6-Dichloro-9H-carbazol-9-yl)-3-morpholinopropan-2-ol] | – | – | – | – | – | 0% | – | – | – | 1290 ± 329 nM | – |
| CCCCCCNCC(O)Cn1c2ccc(Cl)cc2c2cc(Cl)ccc21 (stereo not drawn) [Compound 9, 1-(3,6-Dichloro-9H-carbazol-9-yl)-3-(hexylamino)propan-2-ol] | 5920 nM | 22 | 126 | ± | + | 81.85% | 55000 ± 5870 nM | + | 47 ± 10 nM | 274 ± 63 nM | – |
| CCCCCCCNCC(O)Cn1c2ccc(Cl)cc2c2cc(Cl)ccc21 (stereo not drawn) [Compound 10, 1-(3,6-Dichloro-9H-carbazol-9-yl)-3-(heptylamino)propan-2-ol] | 5140 nM | 28 | 95 | ± | + | 74.74% | 91600 ± 4670 nM | + | 54 ± 10 nM | 179 ± 44 nM | – |
| CCCCCCCCNCC(O)Cn1c2ccc(Cl)cc2c2cc(Cl)ccc21 (stereo not drawn) [Compound 11, 1-(3,6-Dichloro-9H-carbazol-9-yl)-3-(octylamino)propan-2-ol] | 3770 nM | 29 | 70 | ± | + | 50.59% | 65400 ± 4900 nM | + | 54 ± 6 nM | 132 ± 59 nM | – |
| C[C@H]1[C@@H](O)O[C@@H]2O[C@@]3(C)CC[C@H]4[C@H](C)CC[C@@H]1[C@@]24OO3 [Dihydroartemisinin, reference compound] | – | – | – | – | – | – | – | – | 5 ± 0.2 nM | – | – |
| O=C(C1CCCCC1)N1CC(=O)N2CCc3ccccc3C2C1 (stereo not drawn) [Praziquantel, reference compound] | – | – | – | + | + | – | – | – | – | – | – |
